The values below come from article PMC6237275 (Chemical science, 2013).

Residues, ends and D or L forms follow the SMILES beside them.

In test [1] the test system is MCF-7 cells. The experiment in a line: Time-lapse video microscopy, peptide in medium, MCF-7. The test is classed as cell-based. In short, it runs like this:
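Cell-penetrating peptide or TAT alone goes into the medium of asynchronous MCF-7 cultures, imaged by time-lapse microscopy every 30 min for 65 h. Each cell's first mitosis is scored for abnormality (prolonged rounding, failed cytokinesis, death), with time in mitosis per cell. Total cell number increase is taken over the first 48 h. Fisher's exact test; experiments repeated at least twice.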

The test system of another test is GST–CtBP1 / His–CtBP1. As to the kind of experiment: GST pull down assay. Type of test: biochemical. Conditions: presence of NADH; 50 mM Tris–HCl pH 7.2 pull-down buffer. An outline of the steps: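 Recombinant GST-CtBP1 and His-CtBP1 are expressed in E. coli and purified on glutathione or nickel resin, with 30 min 0.25 mM pyruvate on-resin to oxidize bound NADH. 10 mg mL−1 bacterial lysate blocks nonspecific binding.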

Test [2] concerns CtBP2 homodimerization (CtBP2 fused to 434 repressor). As to the kind of experiment: CtBP2 reverse two-hybrid system. Type of test: cell-based. Conditions: arabinose-induced peptide production; 50 μM IPTG; minimal (selective) media.
The test system of test [3] is CtBP1 homodimerization (CtBP1 fused to 434 repressor). As to the kind of experiment: CtBP1 reverse two-hybrid system. Conditions: for Target (homodimerization disrupted in RTHS): CtBP1 and CtBP2 RTHS, SICLOPPS; for Rank (top 3 CtBP1/CtBP2 inhibitors identified by SICLOPPS): ranked by drop spotting, CtBP1/CtBP2 RTHS. The test is classed as cell-based. An outline of the steps:
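E. coli reverse two-hybrid hosts carry SICLOPPS cyclic peptide library plasmids; only clones whose peptide disrupts CtBP homodimerization survive on selective media. For CtBP1, 104 surviving colonies were picked, and their plasmids were isolated and retransformed into the CtBP1 RTHS. For drop-spotting, 2.5 μL of serial cell dilutions go onto selective plates with and without […].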

The test system of the next test is MDA-MB-453 cells. The experiment in a line: Microinjection and time-lapse video microscopy, MDA-MB-453. The test is classed as cell-based. Particulars: microinjected 50 μM.
For test [4], the system named is MCF-7 cells. As to the kind of experiment: Microinjection and time-lapse video microscopy, MCF-7. Type of test: cell-based. In short, it runs like this:
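MCF-7 cells are synchronized 48 h in 0.1% FCS, then released with 10% serum. At 20 h post-release, cells are microinjected in PBS with 70 kDa FITC-dextran (1 μg μL−1) plus peptide (50 μM) or GST-fusion protein (1 μg μL−1). Controls are FITC-dextran alone or non-injected cells. Time-lapse images every 30 min; first mitosis scored for abnormality and duration. Fisher's exact test.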

The test system of another test is lactate dehydrogenase. The experiment in a line: Lactate dehydrogenase activity. Type of test: biochemical. Particulars: at concentrations of up to 100 μM.
The next test deals with CtBP1 (His–CtBP1) (Homo sapiens, UniProt Q13363). The experiment in a line: FRET-based CtBP1/NADH-binding assay.
Another test relates to breast cancer cells. Particulars: ref [31]; cited from earlier work.
For the next test, the system named is CtBPs. Particulars: high concentrations of MTOB; ref [37]; cited from earlier work.
The subject of another test is colon cancer cells. Particulars: ref [36]; cited from earlier work.
For the next test, the system named is His–CtBP1. The experiment in a line: Size exclusion chromatography of His–CtBP1. The test is classed as biochemical. Particulars: increasing concentrations of NADH; Superdex 200, PBS.
Test [5] relates to CtBP1/CtBP2 dimerization (CFP–CtBP1, YFP–CtBP2) in COS-7 cells. As to the kind of experiment: CtBP cellular compartmentalization assay. Particulars: 100 μM. The test is classed as cell-based. An outline of the steps:
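COS-7 cells transfected with CFP–CtBP1 (pSCFP3A-based) and YFP–CtBP2 (pSYFP2-based) expression vectors. Test compound as TAT conjugate (100 μM) or 100 μM TAT added to medium. Expression and co-localization were imaged by fluorescence microscopy, and cells were scored by line analysis for cytoplasmic CFP–CtBP1, with cell numbers counted. Fisher's exact test on contingency tables versus TAT-treated cells.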

Test [6] deals with MCF-7 cells. As to the kind of experiment: Micronuclei assay, MCF-7. The test is classed as cell-based. Conditions: up to 100 μM TAT; 48 h; >400 cells scored. In short, it runs like this: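 Peptides are added to the medium of asynchronous MCF-7 cultures, and cells are fixed after 48 h for micronuclei counting, with >400 cells scored per point. Data are mean ± SEM of triplicate wells from a representative of at least two independent experiments. One-way ANOVA with Tukey's post hoc test.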

On to `CSCC[C@@H]1NC(=O)[C@H](CCCNC(=N)N)NC(=O)[C@H](C(C)C)NC(=O)[C@H](C(C)C)NC(=O)[C@H]([C@@H](C)O)NC(=O)[C@H](Cc2c[nH]c3ccccc23)NC(=O)CNC(=O)[C@H](CO)NC(=O)[C@H](Cc2ccc(O)cc2)NC1=O` [CP61] (cyclo(GWTVVRMYS)), for which the “Concentration inhibiting the cellular function of CtBPs” value with MCF-7 cells [1] (in cells (discussion summary)) was found to be 50 µM. Moreover, the “Disruption of NADH-dependent association between GST–CtBP1 and His–CtBP1” value with GST–CtBP1 / His–CtBP1 was “disrupted”. In addition, the “Survival on selective media / disruption of CtBP2 homodimerization” value in [2] was “Restoration of growth with arabinose”. For the same molecule, in test [3], the “Target (homodimerization disrupted in RTHS)” value is “CtBP1/CtBP2” and the “Rank (top 3 CtBP1/CtBP2 inhibitors identified by SICLOPPS)” value was 1. Further, the “Survival on selective media / disruption of CtBP1 homodimerization” value in [3] (arabinose-induced peptide production, 50 μM IPTG, minimal (selective) media) was “Restoration of growth with arabinose”. The “Length of time in mitosis (in words)” value in the test with MDA-MB-453 cells (MDA-MB-453 (Fig. 8b)) is “did not affect the length of time MDA-MB-453 cells spent in mitosis”. Further, the “Percentage of mitoses that were aberrant (in words)” value in the test with MDA-MB-453 cells (MDA-MB-453, P > 0.05 compared to control-injected) was “did not significantly affect the percentage of mitoses that were aberrant”. In addition, the “Mitoses that were aberrant” value in the test with MCF-7 cells [4] (microinjected 50 μM, MCF-7, control-injected 10.2%, P < 0.0001 (Fig. 8a)) amounted to 50.8%. Also, the “Mean length of time in mitosis” value in the test with MCF-7 cells [4] (microinjected 50 μM, MCF-7, control-injected 1.9 h (Fig. 8b)) worked out at 4 h. Besides, the “Effect on activity of lactate dehydrogenase” value with lactate dehydrogenase was “no effect”. For the same molecule, at CtBP1 (His–CtBP1) (excitation 285 nm, emission 425 nm, 300 nM His–CtBP1, room temperature), the “Reduction of NADH-dependent FRET signal (CtBP1–NADH interaction)” value was “reduced upon addition of CP61, in a dose-dependent manner”. Moreover, the “Mechanism of inhibition of NADH-binding” value at CtBP1 (His–CtBP1) (maximum FRET signal at saturating NADH reduced in a CP61-dependent manner) is “allosteric mechanism for inhibition of NADH-binding”.
Consider `CSCCC(=O)C(=O)O` [MTOB, 2-keto-4-methylthiobutyrate], for which the “Repression of multiple CtBP-targeted genes” value in the test on breast cancer cells is on record as “reverse the repression of multiple CtBP-targeted genes in breast cancer cells”. Besides, the “Recruitment of CtBPs to target promoters” value with CtBPs was “inhibiting the recruitment of CtBPs to target promoters”. Also, the “Repression of pro-apoptotic gene BIK” value in the test on colon cancer cells was “reverse the repression of the pro-apoptotic gene BIK in colon cancer cells”.
As to `NC(=O)C1=CN([C@@H]2O[C@H](COP(=O)(O)OP(=O)(O)OC[C@H]3O[C@@H](n4cnc5c(N)ncnc54)[C@H](O)[C@@H]3O)[C@@H](O)[C@H]2O)C=CC1` [NADH], the “Monomer to dimer shift of CtBP1” value in the test with His–CtBP1 was “shifted to a peak corresponding to dimeric CtBP1 in a dose-dependent manner”.
As to GRKKRRQRRRPPQ [TAT], the “Increase in cell numbers” value in the test on MCF-7 cells [1] (50 μM, 48 hours) was found to be 111%. Also, in test [5], the “Nuclear co-localization of CtBPs” value is reported as “showed the expected co-localization with YFP–CtBP2 in the nucleus”. Also, the Cells containing micronuclei result in the test with MCF-7 cells [6] is given as “Approximately 7%”.
As to “GST–CtBP^DD: construct encoding the central dimerization domain (110–359) of CtBP2”, the “Cells with aberrant mitosis phenotype” value in the test on MCF-7 cells [4] (protein injected at 1 μg μL−1 in PBS, MCF-7 (Fig. 7e)) was 45%. The “Time in mitosis (in words)” value in the test on MCF-7 cells [4] (protein injected at 1 μg μL−1 in PBS, MCF-7 (Fig. 7f)) is reported as “increased the time in mitosis, in line with that observed in CP61-treated cells”.
In the case of SGW PLSTWY (head to tail) [CP68], in test [3], the “Target (homodimerization disrupted in RTHS)” value is on record as “CtBP1/CtBP2” and the “Rank (top 3 CtBP1/CtBP2 inhibitors identified by SICLOPPS)” value came to 2.
In the same order, the values of SGW RLIRLY (head to tail) [CP65] are “CtBP1/CtBP2” and 3.
